Laboratory results taken from ChEMBL document CHEMBL3596195, “Novel cajaninstilbene acid derivatives as antibacterial agents” (Eur J Med Chem, 2015).
In brackets after ≈: the same amount, converted by molar mass.

Legend:
Pseudomonas aeruginosa = experiment: Antibacterial activity against Pseudomonas aeruginosa ATCC2785 assessed as bacterial growth inhibition after 24 hrs by broth dilution method; type: functional; details: ATCC2785, 24 h
[1] = Selectivity index, ratio of IC50 for mouse RAW264.7 cells to MIC for methicillin-resistant Staphylococcus aureus ATCC62202; type: toxicity; details: read-out: Selectivity Index
Procedure, shortened: (§1)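 SI = IC50 in mouse RAW 264.7 macrophages divided by broth-dilution MIC. For cytotoxicity, cells in DMEM/10% FBS/2 mM L-glutamine were seeded at 10,000/well for 12 h. They were then dosed across a concentration gradient in 1% FBS medium with DMSO below 0.1% for 72 h. Read-out was MTT, absorbance 562 nm, 4 wells × at least 3 runs.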

Staphylococcus aureus [2] = experiment: Antibacterial activity against Staphylococcus aureus ATCC25923 assessed as bacterial growth inhibition after 24 hrs by broth dilution method; type: functional; details: ATCC25923, 24 h
Staphylococcus aureus [3] = experiment: Antibacterial activity against methicillin-resistant Staphylococcus aureus ATCC52056 assessed as bacterial growth inhibition after 24 hrs by broth dilution method; type: functional; details: ATCC52056, 24 h
Staphylococcus aureus [4] = experiment: Antibacterial activity against methicillin-resistant Staphylococcus aureus ATCC510019 assessed as bacterial growth inhibition after 24 hrs by broth dilution method; type: functional; details: ATCC510019, 24 h
[5] = Selectivity index, ratio of IC50 for mouse RAW264.7 cells to MIC for methicillin-resistant Staphylococcus aureus ATCC510019; type: toxicity; details: read-out: Selectivity Index; procedure, shortened: as §1
[6] = Selectivity index, ratio of IC50 for mouse RAW264.7 cells to MIC for Bacillus subtilis ATCC6633; type: toxicity; details: read-out: Selectivity Index; procedure, shortened: as §1
Proteus vulgaris = experiment: Antibacterial activity against Proteus vulgaris ATCC49101 assessed as bacterial growth inhibition after 24 hrs by broth dilution method; type: functional; details: ATCC49101, 24 h
[7] = Selectivity index, ratio of IC50 for mouse RAW264.7 cells to MIC for methicillin-resistant Staphylococcus aureus ATCC515992; type: toxicity; procedure, shortened: as §1
Staphylococcus aureus [8] = experiment: Antibacterial activity against methicillin-resistant Staphylococcus aureus ATCC51033 assessed as bacterial growth inhibition after 24 hrs by broth dilution method; type: functional; details: ATCC51033, 24 h
Staphylococcus aureus [9] = experiment: Ratio of penicillin MIC to compound MIC for Staphylococcus aureus ATCC25923 after 24 hrs by broth dilution method; type: functional
Staphylococcus aureus [10] = experiment: Antibacterial activity against methicillin-resistant Staphylococcus aureus ATCC425055 assessed as bacterial growth inhibition after 24 hrs by broth dilution method; type: functional; details: ATCC425055, 24 h
Escherichia coli = experiment: Antibacterial activity against Escherichia coli ATCC25922 assessed as bacterial growth inhibition after 24 hrs by broth dilution method; type: functional; details: ATCC25922, 24 h
RAW264.7 = experiment: Cytotoxicity against mouse RAW264.7 cells assessed as inhibition of cell viability after 72 hrs by MTT assay; type: cell-based; details: RAW264.7, 72 h
Procedure, shortened: (§2)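 Mouse RAW 264.7 macrophages grown in DMEM with 10% FBS, 2 mM L-glutamine and penicillin/streptomycin at 37 °C, 5% CO2. Seeded at 10,000 cells/well for 12 h. Compound diluted 1000× from DMSO stock into 1% FBS medium (DMSO under 0.1%), over a concentration gradient, 72 h exposure. MTT formazan dissolved in DMSO for 45 min, absorbance read at 562 nm. Quadruplicate wells, at least three runs (N = 12).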

Staphylococcus aureus [11] = experiment: Antibacterial activity against methicillin-resistant Staphylococcus aureus ATCC43300 assessed as bacterial growth inhibition after 24 hrs by broth dilution method; type: functional; details: ATCC43300, 24 h
Staphylococcus aureus [12] = experiment: Antibacterial activity against methicillin-resistant Staphylococcus aureus ATCC62202 assessed as bacterial growth inhibition after 24 hrs by broth dilution method; type: functional; details: ATCC62202, 24 h
Staphylococcus aureus [13] = experiment: Antibacterial activity against methicillin-resistant Staphylococcus aureus ATCC523512 assessed as bacterial growth inhibition after 24 hrs by broth dilution method; type: functional; details: ATCC523512, 24 h
[14] = Selectivity index, ratio of IC50 for mouse RAW264.7 cells to MIC for methicillin-resistant Staphylococcus aureus ATCC51033; type: toxicity; details: read-out: Selectivity Index; procedure, shortened: as §1
[15] = Cytotoxicity against mouse RAW264.7 cells assessed as cell viability at 8 ug/ml after 72 hrs by MTT assay; type: cell-based; details: read-out: Activity; procedure, shortened: as §2
[16] = Selectivity index, ratio of IC50 for mouse RAW264.7 cells to MIC for methicillin-resistant Staphylococcus aureus ATCC43300; type: toxicity; details: read-out: Selectivity Index; procedure, shortened: as §1
[17] = Selectivity index, ratio of IC50 for mouse RAW264.7 cells to MIC for methicillin-resistant Staphylococcus aureus ATCC513045; type: toxicity; details: read-out: Selectivity Index; procedure, shortened: as §1
[18] = Selectivity index, ratio of IC50 for mouse RAW264.7 cells to MIC for methicillin-resistant Staphylococcus aureus ATCC523512; type: toxicity; details: read-out: Selectivity Index; procedure, shortened: as §1
[19] = Selectivity index, ratio of IC50 for mouse RAW264.7 cells to MIC for methicillin-resistant Staphylococcus aureus ATCC52056; type: toxicity; details: read-out: Selectivity Index; procedure, shortened: as §1
[20] = Selectivity index, ratio of IC50 for mouse RAW264.7 cells to MIC for methicillin-resistant Staphylococcus aureus ATCC425055; type: toxicity; details: read-out: Selectivity Index; procedure, shortened: as §1
Staphylococcus aureus [21] = experiment: Antibacterial activity against methicillin-resistant Staphylococcus aureus ATCC515992 assessed as bacterial growth inhibition after 24 hrs by broth dilution method; type: functional; details: ATCC515992, 24 h
[22] = tested on: Staphylococcus epidermidis; experiment: Ratio of norfloxacin MIC to compound MIC for Staphylococcus epidermidis ATCC12228 after 24 hrs by broth dilution method; type: functional
Staphylococcus aureus [23] = experiment: Antibacterial activity against methicillin-resistant Staphylococcus aureus ATCC513045 assessed as bacterial growth inhibition after 24 hrs by broth dilution method; type: functional; details: ATCC513045, 24 h
[24] = Selectivity index, ratio of IC50 for mouse RAW264.7 cells to MIC for Staphylococcus epidermidis ATCC12228; type: toxicity; details: read-out: Selectivity Index; procedure, shortened: as §1
Bacillus subtilis [25] = experiment: Antibacterial activity against Bacillus subtilis ATCC6633 assessed as bacterial growth inhibition after 24 hrs by broth dilution method; type: functional; details: ATCC6633, 24 h
[26] = Selectivity index, ratio of IC50 for mouse RAW264.7 cells to MIC for Staphylococcus aureus ATCC25923; type: toxicity; details: read-out: Selectivity Index; procedure, shortened: as §1
[27] = tested on: Staphylococcus epidermidis; experiment: Antibacterial activity against Staphylococcus epidermidis ATCC12228 assessed as bacterial growth inhibition after 24 hrs by broth dilution method; type: functional; details: ATCC12228, 24 h
Bacillus subtilis [28] = experiment: Ratio of norfloxacin MIC to compound MIC for Bacillus subtilis ATCC6633 after 24 hrs by broth dilution method; type: functional
[29] = tested on: Staphylococcus epidermidis; experiment: Ratio of penicillin MIC to compound MIC for Staphylococcus epidermidis ATCC12228 after 24 hrs by broth dilution method; type: functional
Procedure, shortened: (§3)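 MICs came from broth double dilution from 256 µg/mL in 5×10^5 cells/mL culture, 37 °C, 24 h, read visually as the lowest concentration without turbidity. The ratio is the reference antibiotic's MIC over the compound's MIC.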

Staphylococcus aureus [30] = experiment: Ratio of norfloxacin MIC to compound MIC for Staphylococcus aureus ATCC25923 after 24 hrs by broth dilution method; type: functional; procedure, shortened: as §3

Row | Compound | MIC (Pseudomonas aeruginosa) [µg/mL] | selectivity ratio [1] | MIC (Staphylococcus aureus [2]) [µg/mL] | MIC (Staphylococcus aureus [3]) [µg/mL] | MIC (Staphylococcus aureus [4]) [µg/mL] | selectivity ratio [5] | MIC (Proteus vulgaris) [µg/mL] | selectivity ratio [7] | MIC (Staphylococcus aureus [8]) [µg/mL] | Ratio (Staphylococcus aureus [9]) | MIC (Staphylococcus aureus [10]) [µg/mL] | MIC (Escherichia coli) [µg/mL] | IC50 (RAW264.7) [µg/mL] | MIC (Staphylococcus aureus [11]) [µg/mL] | MIC (Staphylococcus aureus [12]) [µg/mL] | MIC (Staphylococcus aureus [13]) [µg/mL] | selectivity ratio [14] | viability at 72 h, 8 ug/ml [15] [%] | selectivity ratio [19] | MIC (Staphylococcus aureus [21]) [µg/mL] | also measured
1 | COc1cc(/C=C/c2ccccc2F)c(C(=O)O)c(O)c1CC=C(C)C | > 64 | 6.17 | 4 (≈ 11.2 µM) | 2 (≈ 5.61 µM) | 2 (≈ 5.61 µM) | 12.3 | > 64 | 12.3 | 1 (≈ 2.81 µM) | 64 | 0.5 (≈ 1.4 µM) | 64 (≈ 180 µM) | 24.7 (≈ 69.3 µM) | 1 (≈ 2.81 µM) | 0.5 (≈ 1.4 µM) | 2 (≈ 5.61 µM) | 6.17 | 92.7 | 12.3 | 2 (≈ 5.61 µM) | selectivity ratio [6]: 6.17; selectivity ratio [16]: 6.17; selectivity ratio [17]: 6.17; selectivity ratio [18]: 6.17; selectivity ratio [20]: 6.17; Ratio [22]: 8; MIC (Staphylococcus aureus [23]): 2 µg/mL (≈ 5.61 µM); selectivity ratio [24]: 6.17; MIC (Bacillus subtilis [25]): 0.5 µg/mL (≈ 1.4 µM); selectivity ratio [26]: 6.17; MIC [27]: 1 µg/mL (≈ 2.81 µM)
2 | COc1cc(/C=C/c2cccc(F)c2)c(C(=O)O)c(O)c1CC=C(C)C | > 64 | 5.04 | 4 (≈ 11.2 µM) | 0.5 (≈ 1.4 µM) | 1 (≈ 2.81 µM) | 20.2 | > 64 | 20.2 | 1 (≈ 2.81 µM) | 64 | 2 (≈ 5.61 µM) | > 128 | 20.2 (≈ 56.6 µM) | 1 (≈ 2.81 µM) | 0.5 (≈ 1.4 µM) | 2 (≈ 5.61 µM) | 5.04 | 91.7 | 40.3 | 1 (≈ 2.81 µM) | selectivity ratio [6]: 5.04; selectivity ratio [16]: 5.04; selectivity ratio [17]: 5.04; selectivity ratio [18]: 5.04; selectivity ratio [20]: 5.04; Ratio [22]: 8; MIC (Staphylococcus aureus [23]): 2 µg/mL (≈ 5.61 µM); selectivity ratio [24]: 5.04; MIC (Bacillus subtilis [25]): 0.5 µg/mL (≈ 1.4 µM); selectivity ratio [26]: 5.04; MIC [27]: 2 µg/mL (≈ 5.61 µM)
3 | COc1cc(/C=C/c2ccc(F)cc2F)c(C(=O)O)c(O)c1CC=C(C)C | > 64 | 46.5 | 1 (≈ 2.67 µM) | 2 (≈ 5.34 µM) | 2 (≈ 5.34 µM) | 23.3 | > 64 | 46.5 | 1 (≈ 2.67 µM) | 64 | 0.5 (≈ 1.34 µM) | > 128 | 46.5 (≈ 124 µM) | 2 (≈ 5.34 µM) | 1 (≈ 2.67 µM) | 2 (≈ 5.34 µM) | 46.5 | 94.4 | 23.3 | 1 (≈ 2.67 µM) | Ratio (Bacillus subtilis [28]): 8; MIC (Staphylococcus aureus [23]): 2 µg/mL (≈ 5.34 µM); MIC (Bacillus subtilis [25]): 2 µg/mL (≈ 5.34 µM); selectivity ratio [26]: 46.5; MIC [27]: 0.5 µg/mL (≈ 1.34 µM)
4 | COc1cc(/C=C/c2ccc(C(F)(F)F)cc2)c(C(=O)O)c(O)c1CC=C(C)C | > 64 | 12.9 | 2 (≈ 4.92 µM) | 4 (≈ 9.84 µM) | 2 (≈ 4.92 µM) | 12.9 | > 64 | 51.4 | 1 (≈ 2.46 µM) | 1 | 0.5 (≈ 1.23 µM) | > 128 | 25.7 (≈ 63.3 µM) | 2 (≈ 4.92 µM) | 0.5 (≈ 1.23 µM) | 0.5 (≈ 1.23 µM) | 12.9 | 90.6 | 6.43 | 0.5 (≈ 1.23 µM) | Ratio [29]: 64; selectivity ratio [6]: 12.9; Ratio (Staphylococcus aureus [30]): 8; selectivity ratio [16]: 12.9; selectivity ratio [17]: 12.9; selectivity ratio [18]: 12.9; selectivity ratio [20]: 12.9; MIC (Staphylococcus aureus [23]): 8 µg/mL (≈ 19.7 µM); selectivity ratio [24]: 12.9; MIC (Bacillus subtilis [25]): 1 µg/mL (≈ 2.46 µM); selectivity ratio [26]: 12.9; MIC [27]: 2 µg/mL (≈ 4.92 µM)
